Laboratory results: ChEMBL document CHEMBL2146377, “Rational design of 4-aryl-1,2,3-triazoles for indoleamine 2,3-dioxygenase 1 inhibition” (J Med Chem, 2012)
The source made the active and inactive calls. No cut-off for these calls is given here.

What follows are compounds tested against Indoleamine 2,3-dioxygenase 1 (Mus musculus, UniProt P28776) (assay: Inhibition of mouse IDO1 in P815 clone 6 cells by HPLC analysis). Settings: not given.
Format: cell-based
Procedure, shortened: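 Murine mastocytoma P815 stably transfected cells were used: P815-mIDO1 clone 6 for mouse IDO1 and P815B-hIDO1 clone 6 for human IDO1. Cells with inhibitor were incubated at 37 °C until under 50% of tryptophan was consumed, as tracked in control wells by pDMAB absorbance at 480 nm. Supernatant was TCA-precipitated, and tryptophan and kynurenine were quantified by C18 HPLC. Values are the mean of ≥2 independent assays.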

Chain of Indoleamine 2,3-dioxygenase 1 (Mus musculus, UniProt P28776) (P28776 whole entry): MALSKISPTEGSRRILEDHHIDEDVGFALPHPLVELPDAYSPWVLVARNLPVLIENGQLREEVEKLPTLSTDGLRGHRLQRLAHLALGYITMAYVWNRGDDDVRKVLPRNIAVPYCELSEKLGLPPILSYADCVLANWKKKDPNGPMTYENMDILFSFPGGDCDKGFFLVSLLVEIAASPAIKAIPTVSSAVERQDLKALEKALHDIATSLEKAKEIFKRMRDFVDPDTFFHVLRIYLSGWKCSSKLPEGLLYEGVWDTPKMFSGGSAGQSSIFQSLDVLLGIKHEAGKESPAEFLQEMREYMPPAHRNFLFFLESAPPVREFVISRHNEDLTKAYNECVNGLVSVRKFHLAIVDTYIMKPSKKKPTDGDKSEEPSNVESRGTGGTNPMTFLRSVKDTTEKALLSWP

| Structure (SMILES) | IC50 [µM] |
| --- | --- |
| FC(F)(F)c1ccccc1-c1c[nH]nn1 | 20 |
| Fc1ccc(-c2c[nH]nn2)cc1 | 2.1 |
| N#Cc1cccc(-c2c[nH]nn2)c1 | 0.029 |
| O=[N+]([O-])c1cccc(-c2c[nH]nn2)c1 | 0.11 |
| FC(F)(F)c1cccc(-c2c[nH]nn2)c1 | 0.07 |
| Nc1ccccc1-c1c[nH]nn1 | 1.7 |
| Cc1ccccc1-c1c[nH]nn1 | 1.7 |
| Fc1ccccc1-c1c[nH]nn1 | 0.63 |
| Nc1cccc(-c2c[nH]nn2)c1 | 4 |
| Cc1ccc(Cl)cc1-c1c[nH]nn1 | 0.12 |
| Brc1cccc(-c2c[nH]nn2)c1 | 0.023 |
| Oc1ccc(Cl)cc1-c1c[nH]nn1 | 0.002 |
| Brc1cc(-c2c[nH]nn2)ccn1 | 0.05 |
| CCc1cccc(-c2c[nH]nn2)c1 | 0.03 |
| Oc1cccc(-c2c[nH]nn2)c1 | 1.3 |
| Brc1ccccc1-c1c[nH]nn1 | 0.034 |
| FC(F)(F)c1cc(-c2c[nH]nn2)ccn1 | 0.34 |
| Cc1cccc(-c2c[nH]nn2)c1 | 0.12 |
| Fc1ccc2c(/C=C/c3nnn[nH]3)c[nH]c2c1 | > 100 |

The compounds below were run against T1, Indoleamine 2,3-dioxygenase 1 (Homo sapiens, UniProt P14902) (assay: Inhibition of human IDO1 transfected in mouse P815B clone-6 cells by HPLC analysis). Settings: not given.
Format: cell-based
Target sequence in this assay (P14902 whole entry): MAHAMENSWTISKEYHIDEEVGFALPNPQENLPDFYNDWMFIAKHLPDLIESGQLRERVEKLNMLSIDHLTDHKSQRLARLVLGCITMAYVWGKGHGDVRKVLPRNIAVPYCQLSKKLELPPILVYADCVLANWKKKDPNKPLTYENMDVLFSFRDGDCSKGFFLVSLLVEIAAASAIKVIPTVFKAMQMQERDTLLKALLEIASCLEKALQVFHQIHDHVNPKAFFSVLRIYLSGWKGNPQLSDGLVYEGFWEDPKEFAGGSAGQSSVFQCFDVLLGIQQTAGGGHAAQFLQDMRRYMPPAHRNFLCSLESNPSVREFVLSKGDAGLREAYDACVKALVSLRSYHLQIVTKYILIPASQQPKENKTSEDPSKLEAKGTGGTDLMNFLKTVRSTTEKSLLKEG

| Structure (SMILES) | IC50 [µM] |
| --- | --- |
| FC(F)(F)c1ccccc1-c1c[nH]nn1 | > 100 |
| Fc1ccc(-c2c[nH]nn2)cc1 | > 100 |
| N#Cc1cccc(-c2c[nH]nn2)c1 | 2.9 |
| O=[N+]([O-])c1cccc(-c2c[nH]nn2)c1 | 24 |
| FC(F)(F)c1cccc(-c2c[nH]nn2)c1 | 9 |
| Nc1ccccc1-c1c[nH]nn1 | > 100 |
| Cc1ccccc1-c1c[nH]nn1 | > 100 |
| Fc1ccccc1-c1c[nH]nn1 | 70 |
| Nc1cccc(-c2c[nH]nn2)c1 | > 100 |
| Cc1ccc(Cl)cc1-c1c[nH]nn1 | 14 |
| Brc1cccc(-c2c[nH]nn2)c1 | 0.94 |
| Brc1cc(-c2c[nH]nn2)ccn1 | 2.9 |
| CCc1cccc(-c2c[nH]nn2)c1 | 1.1 |
| Oc1cccc(-c2c[nH]nn2)c1 | > 100 |
| Brc1ccccc1-c1c[nH]nn1 | 2.6 |
| FC(F)(F)c1cc(-c2c[nH]nn2)ccn1 | 56 |
| Cc1cccc(-c2c[nH]nn2)c1 | 7 |

What follows are compounds tested against T1, Indoleamine 2,3-dioxygenase 1. Settings: at 1 mM.
Target sequence in this assay (P14902 whole entry, looked up): as the sequence (P14902 whole entry) above

| Structure (SMILES) | inhibition |
| --- | --- |
| CCn1ncc(-c2ccccc2)n1 | inactive |
| CCn1nncc1-c1ccccc1 | inactive |
| c1ccc2[nH]nnc2c1 | inactive |
| c1ccc(Cn2cc(-c3ccccc3)nn2)cc1 | inactive |
| c1cc(-c2ccncc2)ccn1 | inactive |
| Cn1nncc1-c1cccc(Cl)c1 | inactive |
| Cn1cc(-c2cccc(Cl)c2)nn1 | inactive |
| Cn1ncc(-c2ccccc2)n1 | inactive |
| Oc1ccccc1-c1ccno1 | inactive |
| Cn1cc(-c2ccccc2)nn1 | inactive |
| CCn1cc(-c2ccccc2)nn1 | inactive |
| c1ccc(-c2cnnn2-c2ccccc2)cc1 | inactive |
| Fc1ccc(-c2cnnn2-c2ccccc2)cc1 | inactive |
| Clc1cccc(-c2cnnn2-c2ccccc2)c1 | inactive |
| Cn1nncc1-c1ccccc1 | inactive |
| Cc1ccc2[nH]nnc2c1 | inactive |
| NCCc1ccccc1-c1c[nH]nn1 | inactive |
| O=C(O)CCc1ccccc1-c1c[nH]nn1 | inactive |
| COc1ccccc1-c1cnnn1-c1ccccc1 | inactive |
| c1ccc(Cc2c[nH]nn2)cc1 | inactive |
| c1ccc(SCc2c[nH]nn2)cc1 | inactive |
| Cc1cccc(-c2cnnn2-c2ccccc2)c1 | inactive |
| c1ccc(-c2ccncc2)cc1 | inactive |
| CCCCn1nncc1-c1ccccc1 | inactive |
| c1ccc(-c2ccncn2)cc1 | inactive |
| CCCCn1cc(-c2ccccc2)nn1 | inactive |
| c1ccc(Cn2nncc2-c2ccccc2)cc1 | inactive |
| C1=C(c2c[nH]nn2)CCCC1 | inactive |

The compounds below were run against T1, Indoleamine 2,3-dioxygenase 1 (assay: Inhibition of human recombinant N-terminal His-tagged IDO1 (Ala2 to Gly403) overexpressed in Escherichia coli BL21 at pH 6.5 after 60 mins by HPLC analysis). Settings: not given.
Target sequence in this assay (P14902 whole entry): as above

| Structure (SMILES) | IC50 [µM] |
| --- | --- |
| FC(F)(F)c1ccccc1-c1c[nH]nn1 | 650 |
| Cc1ccc(-c2c[nH]nn2)cc1 | 1000 |
| Fc1ccc(-c2c[nH]nn2)cc1 | 190 |
| N#Cc1cccc(-c2c[nH]nn2)c1 | 2.8 |
| O=[N+]([O-])c1cccc(-c2c[nH]nn2)c1 | 15 |
| Cc1cccc(N)c1-c1c[nH]nn1 | 1200 |
| FC(F)(F)c1cccc(-c2c[nH]nn2)c1 | 6 |
| Nc1ccccc1-c1c[nH]nn1 | 60 |
| O=Cc1ccccc1-c1c[nH]nn1 | 1300 |
| Cc1ccc(N)cc1-c1c[nH]nn1 | 3200 |
| Cc1ccccc1-c1c[nH]nn1 | 39 |
| Fc1ccccc1-c1c[nH]nn1 | 80 |
| Nc1cccc(-c2c[nH]nn2)c1 | 1500 |
| Cc1ccc(Cl)cc1-c1c[nH]nn1 | 4.3 |
| Brc1cccc(-c2c[nH]nn2)c1 | 2 |
| Cc1c(Cl)cccc1-c1c[nH]nn1 | 72 |
| c1cc(-c2c[nH]cn2)ccn1 | 1800 |
| Brc1cc(-c2c[nH]nn2)ccn1 | 3.3 |
| FC(F)(F)c1ccc(-c2c[nH]nn2)cc1 | 2300 |
| CCc1cccc(-c2c[nH]nn2)c1 | 13 |
| Oc1cccc(-c2c[nH]nn2)c1 | 310 |
| Brc1ccccc1-c1c[nH]nn1 | 6.4 |
| FC(F)(F)c1cc(-c2c[nH]nn2)ccn1 | 15 |
| Cc1cccc(-c2c[nH]nn2)c1 | 22 |
| Cc1cccc(NC(=O)C(F)(F)F)c1-c1c[nH]nn1 | 3000 |
| CNc1ccccc1-c1c[nH]nn1 | 1800 |

These compounds were tested against Tryptophan 2,3-dioxygenase (Mus musculus, UniProt P48776) (assay: Inhibition of mouse TDO in P815 clone 12 cells by HPLC analysis). Settings: not given.
Chain of Tryptophan 2,3-dioxygenase (Mus musculus, UniProt P48776) (P48776 whole entry): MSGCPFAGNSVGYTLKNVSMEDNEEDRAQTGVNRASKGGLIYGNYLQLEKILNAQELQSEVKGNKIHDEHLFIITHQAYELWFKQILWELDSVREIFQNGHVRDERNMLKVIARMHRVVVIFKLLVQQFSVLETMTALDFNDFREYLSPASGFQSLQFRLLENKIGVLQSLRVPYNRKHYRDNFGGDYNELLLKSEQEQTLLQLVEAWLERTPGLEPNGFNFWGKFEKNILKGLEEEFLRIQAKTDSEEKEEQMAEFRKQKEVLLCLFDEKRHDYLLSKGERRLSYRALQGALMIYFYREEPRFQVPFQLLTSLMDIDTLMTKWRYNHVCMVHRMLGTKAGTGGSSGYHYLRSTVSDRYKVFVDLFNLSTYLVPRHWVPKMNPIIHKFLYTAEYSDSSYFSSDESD
Format: cell-based

| Structure (SMILES) | IC50 [µM] |
| --- | --- |
| FC(F)(F)c1ccccc1-c1c[nH]nn1 | > 100 |
| Fc1ccc(-c2c[nH]nn2)cc1 | > 100 |
| N#Cc1cccc(-c2c[nH]nn2)c1 | > 100 |
| O=[N+]([O-])c1cccc(-c2c[nH]nn2)c1 | > 100 |
| Nc1nonc1C(=NO)Nc1ccc(F)c(Cl)c1 | 60 |
| FC(F)(F)c1cccc(-c2c[nH]nn2)c1 | > 100 |
| Nc1ccccc1-c1c[nH]nn1 | > 100 |
| Cc1ccccc1-c1c[nH]nn1 | > 100 |
| Fc1ccccc1-c1c[nH]nn1 | > 100 |
| Nc1cccc(-c2c[nH]nn2)c1 | > 100 |
| Cc1ccc(Cl)cc1-c1c[nH]nn1 | > 100 |
| Brc1cccc(-c2c[nH]nn2)c1 | > 100 |
| Oc1ccc(Cl)cc1-c1c[nH]nn1 | > 100 |
| Brc1cc(-c2c[nH]nn2)ccn1 | > 100 |
| CCc1cccc(-c2c[nH]nn2)c1 | > 100 |
| Oc1cccc(-c2c[nH]nn2)c1 | > 100 |
| Brc1ccccc1-c1c[nH]nn1 | > 100 |
| FC(F)(F)c1cc(-c2c[nH]nn2)ccn1 | > 100 |
| Cc1cccc(-c2c[nH]nn2)c1 | > 100 |
| Fc1ccc2c(/C=C/c3nnn[nH]3)c[nH]c2c1 | 17 |

The compounds below were run on HepG2 (assay: Cytotoxicity against human HepG2 cells after 24 hrs by MTS-PMS assay). Settings: HepG2, 24 h, read-out: LD50 (the source's name).
Format: functional
Procedure, shortened: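 Hep G2 cells (2 × 10⁴ per well) in IMDM with 10% FCS exposed to compound titrated 0.001–100 μM for 24 h at 37 °C; living cells counted by MTS/PMS assay; LD₅₀ reported as mean of at least two independent assays with standard deviation.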

| Structure (SMILES) | CC50 [µM] |
| --- | --- |
| FC(F)(F)c1ccccc1-c1c[nH]nn1 | > 100 |
| N#Cc1cccc(-c2c[nH]nn2)c1 | > 100 |
| O=[N+]([O-])c1cccc(-c2c[nH]nn2)c1 | > 100 |
| FC(F)(F)c1cccc(-c2c[nH]nn2)c1 | > 100 |
| Nc1ccccc1-c1c[nH]nn1 | > 100 |
| Brc1ccccc1-c1cnn[nH]1 | > 100 |
| Cc1ccccc1-c1c[nH]nn1 | > 100 |
| Fc1ccccc1-c1c[nH]nn1 | > 100 |
| Nc1cccc(-c2c[nH]nn2)c1 | > 100 |
| Cc1ccc(Cl)cc1-c1c[nH]nn1 | > 100 |
| Brc1cccc(-c2c[nH]nn2)c1 | > 100 |
| Fc1ccc(-c2cnn[nH]2)cc1 | > 100 |
| Oc1ccc(Cl)cc1-c1c[nH]nn1 | > 100 |
| Brc1cc(-c2c[nH]nn2)ccn1 | > 100 |
| CCc1cccc(-c2c[nH]nn2)c1 | > 100 |
| Oc1cccc(-c2c[nH]nn2)c1 | > 100 |
| Clc1ccccc1-c1cnn[nH]1 | > 100 |
| FC(F)(F)c1cc(-c2c[nH]nn2)ccn1 | > 100 |
| Cc1cccc(-c2c[nH]nn2)c1 | > 100 |
| Nc1nonc1/C(=N/O)Nc1ccc(F)c(Cl)c1 | > 100 |
| Fc1ccc2c(/C=C/c3nnn[nH]3)c[nH]c2c1 | > 100 |

What follows are compounds tested against T1, Indoleamine 2,3-dioxygenase 1 (assay: Inhibition of human IDO1 transfected in HEK293 clone 6 cells by HPLC analysis). Settings: not given.
Format: cell-based
Target sequence in this assay (P14902 whole entry, looked up): as the sequence (P14902 whole entry) above

| Structure (SMILES) | inhibition |
| --- | --- |
| FC(F)(F)c1ccccc1-c1c[nH]nn1 | Active |
| N#Cc1cccc(-c2c[nH]nn2)c1 | Active |
| O=[N+]([O-])c1cccc(-c2c[nH]nn2)c1 | Active |
| FC(F)(F)c1cccc(-c2c[nH]nn2)c1 | Active |
| Nc1ccccc1-c1c[nH]nn1 | Active |
| Brc1ccccc1-c1cnn[nH]1 | Active |
| Cc1ccccc1-c1c[nH]nn1 | Active |
| Fc1ccccc1-c1c[nH]nn1 | Active |
| Nc1cccc(-c2c[nH]nn2)c1 | Active |
| Cc1ccc(Cl)cc1-c1c[nH]nn1 | Active |
| Brc1cccc(-c2c[nH]nn2)c1 | Active |
| Fc1ccc(-c2cnn[nH]2)cc1 | Active |
| Oc1ccc(Cl)cc1-c1c[nH]nn1 | Active |
| Brc1cc(-c2c[nH]nn2)ccn1 | Active |
| CCc1cccc(-c2c[nH]nn2)c1 | Active |
| Oc1cccc(-c2c[nH]nn2)c1 | Active |
| Clc1ccccc1-c1cnn[nH]1 | Active |
| FC(F)(F)c1cc(-c2c[nH]nn2)ccn1 | Active |
| Cc1cccc(-c2c[nH]nn2)c1 | Active |
| Nc1nonc1/C(=N/O)Nc1ccc(F)c(Cl)c1 | Active |
| Fc1ccc2c(/C=C/c3nnn[nH]3)c[nH]c2c1 | Active |

Each compound was assayed against Tryptophan 2,3-dioxygenase (Homo sapiens, UniProt P48775) (assay: Inhibition of human TDO transfected in mouse P815B clone 19 cells by HPLC analysis). Settings: not given.
Chain of Tryptophan 2,3-dioxygenase (Homo sapiens, UniProt P48775) (P48775 whole entry): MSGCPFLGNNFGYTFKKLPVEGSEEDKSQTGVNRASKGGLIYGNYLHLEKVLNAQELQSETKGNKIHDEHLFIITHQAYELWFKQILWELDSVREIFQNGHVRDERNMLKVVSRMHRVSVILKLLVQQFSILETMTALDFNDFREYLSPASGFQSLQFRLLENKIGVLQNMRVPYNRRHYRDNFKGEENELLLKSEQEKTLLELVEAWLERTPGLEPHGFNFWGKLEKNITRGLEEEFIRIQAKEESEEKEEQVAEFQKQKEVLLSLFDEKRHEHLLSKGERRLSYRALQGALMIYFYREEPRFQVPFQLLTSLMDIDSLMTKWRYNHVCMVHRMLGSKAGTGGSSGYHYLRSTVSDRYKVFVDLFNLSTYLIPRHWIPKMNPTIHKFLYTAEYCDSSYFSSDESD
Format: cell-based

| Structure (SMILES) | IC50 [µM] |
| --- | --- |
| FC(F)(F)c1ccccc1-c1c[nH]nn1 | > 100 |
| Fc1ccc(-c2c[nH]nn2)cc1 | > 100 |
| N#Cc1cccc(-c2c[nH]nn2)c1 | > 100 |
| O=[N+]([O-])c1cccc(-c2c[nH]nn2)c1 | > 100 |
| Nc1nonc1C(=NO)Nc1ccc(F)c(Cl)c1 | 70 |
| FC(F)(F)c1cccc(-c2c[nH]nn2)c1 | > 100 |
| Nc1ccccc1-c1c[nH]nn1 | > 100 |
| Cc1ccccc1-c1c[nH]nn1 | > 100 |
| Fc1ccccc1-c1c[nH]nn1 | > 100 |
| Nc1cccc(-c2c[nH]nn2)c1 | > 100 |
| Cc1ccc(Cl)cc1-c1c[nH]nn1 | > 100 |
| Brc1cccc(-c2c[nH]nn2)c1 | > 100 |
| Oc1ccc(Cl)cc1-c1c[nH]nn1 | > 100 |
| Brc1cc(-c2c[nH]nn2)ccn1 | > 100 |
| CCc1cccc(-c2c[nH]nn2)c1 | > 100 |
| Oc1cccc(-c2c[nH]nn2)c1 | > 100 |
| Brc1ccccc1-c1c[nH]nn1 | > 100 |
| FC(F)(F)c1cc(-c2c[nH]nn2)ccn1 | > 100 |
| Cc1cccc(-c2c[nH]nn2)c1 | > 100 |
